These results are taken from ChEMBL document CHEMBL1137220, “2-(2-(dimethylaminomethyl)phenoxy)-5-iodophenylamine: an improved serotonin transporter imaging agent” (J Med Chem, 2004).

Test [1] deals with Sodium-dependent serotonin transporter (Homo sapiens, UniProt P31645). As to the kind of experiment: Binding affinity for serotonin transporter expressed in […] cells. It counts as cell-based. The essentials:
(§1)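 Membranes from confluent pig kidney LLC-PK₁ cells stably expressing the respective transporter, homogenized and pelleted, 30–40 μg protein. Incubated with 0.4 nM [¹²⁵I]IPT or [¹²⁵I]IDAM and 8–10 competitor concentrations (10⁻¹⁰ to 10⁻⁵ M) in 50 mM Tris-HCl pH 7.4, 120 mM NaCl, 0.1% BSA, 1 h at room temperature. Nonspecific binding was defined with 10 μM CFT for IPT and 1 μM IDAM for IDAM. Filtration, gamma counting, nonlinear regression for Ki.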

Test [2] concerns the target Sodium-dependent dopamine transporter (Homo sapiens, UniProt Q01959). Kind of test: Binding affinity for dopamine transporter expressed in […] cells. The format is cell-based. The essentials:
as §1

Sodium-dependent dopamine transporter, sequence (Q01959 whole entry): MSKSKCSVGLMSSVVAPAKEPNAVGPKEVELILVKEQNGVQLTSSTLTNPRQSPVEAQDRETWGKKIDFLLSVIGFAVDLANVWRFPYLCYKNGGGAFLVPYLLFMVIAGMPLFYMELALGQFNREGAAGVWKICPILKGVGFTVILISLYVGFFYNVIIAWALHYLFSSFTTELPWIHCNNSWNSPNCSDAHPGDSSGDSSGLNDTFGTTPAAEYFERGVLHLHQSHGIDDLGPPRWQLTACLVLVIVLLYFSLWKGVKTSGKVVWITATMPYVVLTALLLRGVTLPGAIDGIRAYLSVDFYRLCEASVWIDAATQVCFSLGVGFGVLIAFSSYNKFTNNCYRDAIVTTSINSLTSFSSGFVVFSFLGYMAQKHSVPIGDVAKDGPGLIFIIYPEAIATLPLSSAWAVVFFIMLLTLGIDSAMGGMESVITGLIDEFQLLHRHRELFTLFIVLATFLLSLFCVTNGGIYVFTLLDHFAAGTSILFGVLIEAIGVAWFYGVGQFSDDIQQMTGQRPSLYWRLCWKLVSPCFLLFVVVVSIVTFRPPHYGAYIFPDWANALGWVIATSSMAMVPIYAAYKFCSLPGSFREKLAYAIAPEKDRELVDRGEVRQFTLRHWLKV
Sodium-dependent serotonin transporter, sequence (P31645 whole entry): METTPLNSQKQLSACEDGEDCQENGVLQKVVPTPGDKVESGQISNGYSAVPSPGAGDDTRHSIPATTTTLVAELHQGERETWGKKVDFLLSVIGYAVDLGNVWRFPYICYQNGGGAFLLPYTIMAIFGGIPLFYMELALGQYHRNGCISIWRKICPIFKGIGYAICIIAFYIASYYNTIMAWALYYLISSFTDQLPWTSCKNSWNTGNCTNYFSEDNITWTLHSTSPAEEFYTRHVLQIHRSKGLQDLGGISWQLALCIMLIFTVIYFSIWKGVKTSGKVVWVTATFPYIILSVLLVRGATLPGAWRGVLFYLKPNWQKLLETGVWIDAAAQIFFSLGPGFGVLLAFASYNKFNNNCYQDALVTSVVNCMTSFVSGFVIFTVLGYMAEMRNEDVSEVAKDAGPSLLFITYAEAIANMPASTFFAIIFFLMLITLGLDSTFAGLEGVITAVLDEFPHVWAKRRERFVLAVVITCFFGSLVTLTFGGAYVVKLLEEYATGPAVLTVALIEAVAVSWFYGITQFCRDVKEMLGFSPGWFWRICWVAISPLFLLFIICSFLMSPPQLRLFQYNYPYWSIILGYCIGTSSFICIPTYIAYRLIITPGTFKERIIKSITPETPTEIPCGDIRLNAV

Turning to `CN(C)Cc1ccccc1Sc1ccc(I)cc1N`, the values for the inhibitory constant (Ki) in test [1] and in test [2] were 0.01 nM and 840 nM, respectively.
On to `CN(C)Cc1ccccc1Cc1ccc(I)cc1N`, for which the inhibitory constant (Ki) in test [1] was 48.6 nM; in test [2] it was above 1000 nM.
Take `CN(C)Cc1ccccc1Oc1ccc(I)cc1CO`: the Ki was 0.12 nM in test [1] and above 1000 nM in test [2].
Consider `CN(C)Cc1ccccc1Sc1ccc(I)cc1CO`, for which the inhibition constant (Ki) is 0.09 nM in test [1] and above 1000 nM in test [2].
`CN(C)Cc1ccccc1Sc1ccc(C#N)cc1N` [DASB] had a Ki in test [2] above 1000 nM.
Consider `CNCCC(Oc1ccccc1OC)c1ccccc1` (stereo not given) [NISOXETINE], for which affinity in test [1] was put at a Ki of […].

By Ki is commonly meant the dissociation constant of the complex between target and ligand, obtained from inhibition or displacement. Read a high Ki as lower affinity.
